Laboratory results: ChEMBL document CHEMBL1821641, “Synthesis and biological evaluation of 1-substituted-3(5)-(6-methylpyridin-2-yl)-4-(quinoxalin-6-yl)pyrazoles as transforming growth factor-β type 1 receptor kinase inhibitors” (Eur J Med Chem, 2011)

Legend:
TGF-beta receptor type-1 = target: T1, TGF-beta receptor type-1 (Homo sapiens, UniProt P36897); assay: Inhibition of human recombinant GST-fused ALK5 expressed in insect Sf9 cells using casein as substrate by radiometric kinase assay
T1 sequence (P36897 whole entry): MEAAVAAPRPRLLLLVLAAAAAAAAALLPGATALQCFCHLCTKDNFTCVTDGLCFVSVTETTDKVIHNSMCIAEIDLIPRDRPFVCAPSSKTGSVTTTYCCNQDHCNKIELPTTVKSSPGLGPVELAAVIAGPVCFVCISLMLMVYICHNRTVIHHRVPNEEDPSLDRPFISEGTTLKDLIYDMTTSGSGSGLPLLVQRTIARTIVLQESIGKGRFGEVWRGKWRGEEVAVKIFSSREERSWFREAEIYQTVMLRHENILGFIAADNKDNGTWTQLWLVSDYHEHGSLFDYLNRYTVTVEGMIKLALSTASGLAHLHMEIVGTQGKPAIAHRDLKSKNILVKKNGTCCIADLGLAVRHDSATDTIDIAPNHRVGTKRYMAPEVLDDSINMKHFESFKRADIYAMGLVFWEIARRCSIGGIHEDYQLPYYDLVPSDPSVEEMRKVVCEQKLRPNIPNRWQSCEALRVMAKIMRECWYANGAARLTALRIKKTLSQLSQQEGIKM

[1] = target: Mitogen-activated protein kinase 14 (Homo sapiens, UniProt Q16539); assay: Inhibition of human recombinant p38alpha expressed in Escherichia coli using ATF2 as substrate by radiometric kinase assay
Homo sapiens = species on record: Homo sapiens; assay: Selectivity index, ratio of IC50 for human recombinant p38alpha to IC50 for human recombinant ALK5
In short: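 Ratio of IC50 values from two radiometric (33P) protein kinase assays run by a contract lab. ALK5 assay: human recombinant GST-fusion kinase domain expressed in Sf9 cells via baculovirus, with casein as substrate. p38α assay: untagged human recombinant enzyme expressed in E. coli and Ni-agarose purified, with ATF2 as substrate, tested up to 1 μM. Index = IC50 p38α / IC50 ALK5.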

[2] = Chemical stability of compound; type: physicochemical

Chain of Mitogen-activated protein kinase 14 (Q16539 whole entry): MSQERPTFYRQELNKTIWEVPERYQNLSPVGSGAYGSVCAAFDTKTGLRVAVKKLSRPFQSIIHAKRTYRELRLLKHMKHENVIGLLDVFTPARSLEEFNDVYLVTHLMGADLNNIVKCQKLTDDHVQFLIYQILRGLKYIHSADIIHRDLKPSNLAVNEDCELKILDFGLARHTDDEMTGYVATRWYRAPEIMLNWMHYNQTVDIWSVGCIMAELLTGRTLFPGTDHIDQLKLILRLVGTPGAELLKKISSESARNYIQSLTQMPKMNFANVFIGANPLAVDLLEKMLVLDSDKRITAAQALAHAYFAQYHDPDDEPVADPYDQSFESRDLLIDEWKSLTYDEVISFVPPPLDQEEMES

| Structure (SMILES) | IC50 (TGF-beta receptor type-1) | IC50 [1] | Ratio IC50 (Homo sapiens) | Stability [2] |
| --- | --- | --- | --- | --- |
| Cc1cccc(-c2c(-c3ccc4nccnc4c3)cnn2CC(=O)Nc2cccc(C#N)c2)n1 | 0.737 µM | > 1 µM | > 1 | – |
| Cc1cccc(-c2nn(CC(=S)Nc3cccc(C#N)c3)cc2-c2ccc3nccnc3c2)n1 | 0.026 µM | > 1 µM | > 38 | – |
| Cc1cccc(-c2nn(CC(=S)Nc3cccc(C#N)c3)cc2-c2ccc3nc(C)c(C)nc3c2)n1 | > 1 µM | > 1 µM | – | – |
| Cc1cccc(-c2c(-c3ccc4nc(C)c(C)nc4c3)cnn2CC(=O)Nc2cccc(C#N)c2)n1 | > 1 µM | > 1 µM | – | – |
| Cc1cccc(-c2[nH]c(Cc3cccc(C(N)=O)c3)nc2-c2ccc3nccnc3c2)n1 | – | – | 28 | – |
| Cc1cccc(-c2nn(CC(=O)Nc3cccc(C(N)=O)c3)cc2-c2ccc3nccnc3c2)n1 | 0.048 µM | > 1 µM | > 21 | – |
| Cc1cccc(-c2c(-c3ccc4nc(C)c(C)nc4c3)cnn2CC(=O)Nc2ccccc2)n1 | > 1 µM | > 1 µM | – | – |
| Cc1cccc(-c2nn(CC(=O)Nc3cccc(C#N)c3)cc2-c2ccc3nc(C)c(C)nc3c2)n1 | > 1 µM | > 1 µM | – | – |
| Cc1cccc(-c2nn(CC(=O)Nc3ccccc3)cc2-c2ccc3nccnc3c2)n1 | 0.038 µM | > 1 µM | > 26 | – |
| Cc1cccc(-c2nn(CC(=S)Nc3ccccc3)cc2-c2ccc3nc(C)c(C)nc3c2)n1 | > 1 µM | > 1 µM | – | – |
| Cc1cccc(-c2nn(CCC(=O)Nc3cccc(C#N)c3)cc2-c2ccc3nc(C)c(C)nc3c2)n1 | > 1 µM | > 1 µM | – | – |
| Cc1cccc(-c2nn(CCC(=O)Nc3ccccc3)cc2-c2ccc3nccnc3c2)n1 | 0.082 µM | > 1 µM | > 12 | – |
| Cc1cccc(-c2nn(CC(=O)Nc3cccc(C#N)c3)cc2-c2ccc3nccnc3c2)n1 | 0.153 µM | > 1 µM | > 7 | – |
| Cc1cccc(-c2nn(CC(=O)Nc3cccc(C(N)=O)c3)cc2-c2ccc3nc(C)c(C)nc3c2)n1 | > 1 µM | > 1 µM | – | – |
| Cc1cccc(-c2nn(CC(=O)Nc3ccccc3)cc2-c2ccc3nc(C)c(C)nc3c2)n1 | > 1 µM | > 1 µM | – | – |
| Cc1cccc(-c2nn(CC(=S)Nc3ccccc3)cc2-c2ccc3nccnc3c2)n1 | 0.013 µM | > 1 µM | > 77 | Stable |
| Cc1cccc(-c2c(-c3ccc4nccnc4c3)cnn2CC(=O)Nc2ccccc2)n1 | 0.143 µM | > 1 µM | > 7 | – |
